Published values gathered from unrelated publications.
HTR2C: 5-hydroxytryptamine receptor 2C (HTR2C, Homo sapiens, UniProt P28335)
PTGS1: Prostaglandin G/H synthase 1 (PTGS1, Homo sapiens, UniProt P23219)
MMP3: Stromelysin-1 (MMP3, Homo sapiens, UniProt P08254)
FAAH: Fatty-acid amide hydrolase 1 (FAAH, Homo sapiens, UniProt O00519)
MTNR1A: Melatonin receptor type 1A (MTNR1A, Homo sapiens, UniProt P48039)
Tmem97: Sigma intracellular receptor 2 (Tmem97, Rattus norvegicus, UniProt Q5U3Y7)
ROCK1: Rho-associated protein kinase 1 (ROCK1, Homo sapiens, UniProt Q13464)
BDKRB1: B1 bradykinin receptor (BDKRB1, Homo sapiens, UniProt P46663)
CCKBR: Gastrin/cholecystokinin type B receptor (CCKBR, Homo sapiens, UniProt P32239)
USP10: Ubiquitin carboxyl-terminal hydrolase 10 (USP10, Homo sapiens, UniProt Q14694)

Structure (SMILES)	target	assay	setting	inhibition
Cn1cc(-c2cc(F)cc(N3CCn4c(cc5c4CCCC5)C3=O)c2CO)cc(Nc2ccc(N3CCN(C4COC4)CC3)cn2)c1=O	Aurora kinase A (AURKA, Homo sapiens, UniProt O14965)	enzyme activity, inhibitor	0.1 µM	10%
COCCN(CCOC)C(=O)[C@@]12C[C@@H]1[C@@H](n1cnc3c(NC(C4CC4)C4CC4)nc(Cl)nc31)[C@H](O)[C@@H]2O	HTR2C	ligand displacement, radioligand	10 µM	38%
COc1cc(Nc2ncc(F)c(Nc3ccc4c(n3)NC(=O)C(C)(C)O4)n2)cc(OC)c1OC	Serine/threonine-protein kinase SIK3 (SIK3, Homo sapiens, UniProt Q9Y2K2)	binding, competition with immobilised ligand	10 µM	35%
Clc1ccc2c(C3CCN(CCc4c[nH]c5ccccc45)CC3)c[nH]c2c1	PTGS1	enzyme activity, inhibitor	10 µM	31%
O=C(Nc1cccnn1)N1CCN([C@@H]2CCOc3cc(C(F)(F)F)ccc32)CC1	PTGS1	enzyme activity, inhibitor	20 µM	1%
CN(C)C(=O)COC(=O)Cc1ccc(OC(=O)c2ccc(NC(=N)N)cc2)cc1	MMP3	enzyme activity, inhibitor	10 µM	27%
CN(C(=O)Oc1nsnc1N1CCCCC1)c1cccc(-c2ccccc2)c1	FAAH	enzyme activity, inhibitor	10 µM, cell membranes	13%
CC(C)N1CCC[C@H]1CNC(=O)c1cn(C2CCCC2)c(=O)c2c1c1ccccc1n2C	MTNR1A	ligand displacement, radioligand	10 µM	37%
Cc1ncc(C)n2nc(/C=C/c3nc(N4CCCC4)cc(N4CCOCC4)n3)nc12	PTGS1	enzyme activity, inhibitor	10 µM	10%
c1ccc(OCc2cc(OC[C@@H]3CCN3)on2)cc1	Tmem97	ligand displacement, radioligand	10 µM	< 50%
Cc1cccc(N(C)C(=O)Oc2nsnc2N2CCCCC2)c1	FAAH	enzyme activity, inhibitor	10 µM, cell membranes	9%
C#Cc1n[nH]c2c(-c3cn(C(C)c4ccccn4)c(=O)[nH]c3=O)cc(F)cc12 (stereo not drawn)	ROCK1	enzyme activity, inhibitor	1 µM	-2.6%
CN(C(=O)Oc1nsnc1N1CCCCC1)c1ccccc1[N+](=O)[O-]	FAAH	enzyme activity, inhibitor	10 µM, cell membranes	46%
COCc1c(-c2cc3cc(C)cc(OC)c3s2)c2c(N)ncnn2c1CN1CCNC(=O)C1	BDKRB1	ligand displacement, radioligand	10 µM	5%
c1ccc(C(NCCNC(c2ccccc2)c2ccccc2)c2ccccc2)cc1	CCKBR	cell-free assay	10 µM	33%
CN(C(=O)Oc1nsnc1N1CCCCC1)c1cccc([N+](=O)[O-])c1	FAAH	enzyme activity, inhibitor	10 µM, cell membranes	11%
COc1ccc(S(=O)(=O)N2CCCCC2)cc1C	BDKRB1	ligand displacement, radioligand	10 µM	< 30%

Structure (SMILES)	target	assay	setting	inhibition
CCOC(=O)c1ccc(OC(=O)CCCCCNC(=N)N)cc1	USP10	enzyme activity, inhibitor	10 µM	3%
O=C(Cc1c[nH]c2cc(Cl)ccc12)N1CCC(n2ccnc2)CC1	Trypanothione synthetase (Trypanosoma cruzi, UniProt Q9GT49)	enzyme activity, inhibitor, absorbance	25 µM	6.2%
OC(c1ccc(F)cc1)C(F)(F)CCN1CCC(O)(c2ccc(Cl)cc2)CC1 (racemic)	Tmem97	ligand displacement, radioligand	10 µM	> 50%
CCN(C(=O)Oc1nsnc1N1CCCCC1)c1ccccc1	FAAH	enzyme activity, inhibitor	10 µM, cell membranes	24%
N=C(N)c1ccc2cc(OC(=O)c3ccc(N=C(N)N)cc3)ccc2c1	USP10	enzyme activity, inhibitor	10 µM	0%
C[C@H](C(=O)N[C@H]1COc2ccccc2[C@@H]1S(C)(=O)=O)c1ccc(F)cc1	PTGS1	enzyme activity, inhibitor	10 µM	-24%
CC(C)Cn1cnc2c(N)nc3ccccc3c21	MTNR1A	ligand displacement, radioligand	10 µM	32%
CN(C(=O)Oc1nsnc1N1CCCCC1)c1cccc(F)c1	FAAH	enzyme activity, inhibitor	10 µM, cell membranes	48%
COc1ccc(S(=O)(=O)N(CC(=O)NO)CC(C)C)cc1	MMP3	enzyme activity, inhibitor	1 µM	100%
COc1cccc(N(C)C(=O)Oc2nsnc2N2CCCCC2)c1	FAAH	enzyme activity, inhibitor	10 µM, cell membranes	17%
C#Cc1n[nH]c2c(-c3cn([C@@H](C)c4ccccc4)c(=O)[nH]c3=O)cc(F)cc12	ROCK1	enzyme activity, inhibitor	0.1 µM	3.5%
CN(CCN1CCC(OC(=O)Nc2ccccc2-c2ccccc2)CC1)C(=O)c1ccc(CN2CCC(C(N)=O)CC2)cc1	CCKBR	ligand displacement, radioligand	1 µM	-9%
CN(C(=O)Oc1nsnc1N1CCCCC1)c1ccc(F)cc1	FAAH	enzyme activity, inhibitor	10 µM, cell membranes	22%
COc1cc2c3c(c1OC)-c1cc4c(cc1CC3N(C)CC2)OCO4 (racemic)	HTR2C	ligand displacement, radioligand	10 µM	103%
Cn1cc(-c2cccc(N3CCc4c(sc5c4CC(C)(C)C5)C3=O)c2CO)cc(Nc2ccncn2)c1=O	Mitogen-activated protein kinase kinase kinase 8 (MAP3K8, Homo sapiens, UniProt P41279)	enzyme activity, inhibitor	1 µM	16%
CCCCc1ccc(C(=O)O)nc1	MMP3	enzyme activity, inhibitor	1 mM, pH 6	> 80%
